For 7 compounds, Activity and IC50 results are on record in ChEMBL document CHEMBL1150875, “Petrosaspongiolides M-R: new potent and selective phospholipase A2 inhibitors from the New Caledonian marine sponge Petrosaspongia nigra” (J Nat Prod, 1998).

In general, IC50 refers to the concentration that gives 50% inhibition.

For one assay, the species on record is Sus scrofa. Nature of the assay: Inhibition of pig pancreatic secretory PLA2 at 10 uM. On the set-up: scale not given: the % may be the effect or the level left. Put shortly: (§1)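 Percent inhibition of the enzyme's activity with test compound at 10 µM. Reported as mean ± S.E.M., n = 6, with significance marked at p < 0.05 and p < 0.01.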
Assay [1] concerns the target T1, Phospholipase A2 (Apis mellifera) (UniProt P00630).
T1 sequence (whole entry): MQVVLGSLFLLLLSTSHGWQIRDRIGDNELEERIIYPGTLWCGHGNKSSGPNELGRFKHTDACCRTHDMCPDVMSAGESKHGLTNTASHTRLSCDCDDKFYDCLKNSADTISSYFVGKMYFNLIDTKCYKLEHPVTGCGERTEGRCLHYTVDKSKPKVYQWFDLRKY
Nature of the assay: Inhibition of bee venom secretory PLA2 at 10 uM. On the set-up: scale not given: the % may be the effect or the level left. The method, boiled down: (§2)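 Secreted PLA2 from Naja naja venom or bee venom exposed to 10 µM compound. Result reported as percent inhibition, mean ± S.E.M. of n = 6.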

Assay [2] deals with Acidic phospholipase A2 2 (Naja naja) (UniProt P15445). The assay is described as follows: Inhibition of Naja Naja venom secretory PLA2 at 10 uM. Details: scale not given: the % may be the effect or the level left. The method, boiled down: as §2
Acidic phospholipase A2 2 (Naja naja), sequence (P15445 whole entry): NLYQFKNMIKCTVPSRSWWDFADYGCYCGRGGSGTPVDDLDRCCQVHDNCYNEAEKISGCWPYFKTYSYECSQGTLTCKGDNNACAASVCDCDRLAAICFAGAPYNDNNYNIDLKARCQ
For assay [3], the target named is Phospholipase A2 (Homo sapiens) (UniProt P04054). The assay is described as follows: Inhibition of human synovial secretory PLA2 at 10 uM. Details: scale not given: the % may be the effect or the level left. The method, boiled down: as §1
Phospholipase A2 (Homo sapiens), sequence (P04054 23-148 limits assumed): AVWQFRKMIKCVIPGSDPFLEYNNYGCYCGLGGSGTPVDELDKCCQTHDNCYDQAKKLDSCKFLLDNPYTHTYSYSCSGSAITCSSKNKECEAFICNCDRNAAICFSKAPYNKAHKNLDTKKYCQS
The next assay has as its target T2, Phospholipase A2 (Apis mellifera, UniProt P00630).
T2 sequence (P00630 whole entry): T1 sequence (whole entry)
Nature of the assay: Inhibition of bee venom secretory PLA2.

Turning to `CC(=O)O[C@H]1O[C@@H](C2=CC(=O)OC2O)C[C@@H]2[C@@H]1CCC1[C@@]3(C)CCCC(C)(C)C3CC[C@]12C` (stereo partly specified), the Activity is 0% in the assay filed under Sus scrofa, 34.8% in assay [1], 5.6% in assay [2] and 59% in assay [3].
For the compound `CC1=C(CC/C(C)=C/CCC2=CC[C@H](C3=CC(=O)O[C@H]3O)O[C@H]2O)C(C)(C)CCC1` [MANOALIDE], at Phospholipase A2, the IC50 is 7.5 µM.
In the case of `CC1(C)CCC[C@]2(C)[C@H]3CC[C@H](C(=O)O)[C@@H](/C=C/C4=CC(=O)OC4O)[C@]3(C)CC[C@@H]12` (stereo partly specified), the Activity stood at 0.8% in the assay listed under Sus scrofa, 18.8% in assay [1], 1% in assay [2] and 7.1% in assay [3].
Turning to `CC(=O)OC[C@@]1(C)CCC[C@]2(C)[C@H]3CC[C@@H]4[C@H](OC(C)=O)O[C@@H](C5=CC(=O)OC5O)C[C@H]4[C@]3(C)CC[C@@H]12` (stereo partly specified), the Activity in the assay filed under Sus scrofa was 11.6%; in assay [1], 43.9%; in assay [2], 6.8%; in assay [3] it was 44%.
Regarding `CC(=O)OC[C@@]1(C)CCC[C@]2(C)[C@H]3CC[C@@H]4[C@H](O)O[C@@H](C5=CC(=O)OC5O)C[C@H]4[C@]3(C)CC[C@@H]12` (stereo partly specified), the Activity in the assay filed under Sus scrofa was determined as 0%; in assay [1], 12.5%; in assay [2], 4.2%; in assay [3], 30.1%.
Taken in the same sequence, the figures for `CC(=O)OC1OC(=O)C=C1[C@H]1C[C@@H]2[C@H](CCC3[C@@]4(C)CCCC(C)(C)C4CC[C@]32C)[C@@H](OC(C)=O)O1` (stereo partly specified) were 0%, 10.6%, 6.9% and 32.1%.
On Phospholipase A2, `CC(=O)O[C@@H]1O[C@@H](C2=CC(=O)OC2O)C[C@@H]2[C@@H]1CC[C@H]1[C@@]2(C)CC[C@H]2C(C)(C)CCC[C@]12C` (stereo partly specified) [PETROSASPONGIOLIDE M] registered an IC50 of 0.6 µM. The Activity in the assay filed under Sus scrofa was 12.3%; in assay [1], 71%; in assay [2], 11.5%; in assay [3], 68.6%.
